Measured values taken from publication PMC8859974 (Journal of medicinal chemistry, 2019).

Assays:
PA-CMG2 interaction [1] = molecular target: T1, PA-CMG2 interaction (Homo sapiens, UniProt P58335, C175A/R40C); experiment: CMG2-PA FRET assay; format: binding; settings: for inhibitory effect on CMG2-PA interaction (in words): FRET assay
T1 sequence (P58335 40-217 R40C/C175A): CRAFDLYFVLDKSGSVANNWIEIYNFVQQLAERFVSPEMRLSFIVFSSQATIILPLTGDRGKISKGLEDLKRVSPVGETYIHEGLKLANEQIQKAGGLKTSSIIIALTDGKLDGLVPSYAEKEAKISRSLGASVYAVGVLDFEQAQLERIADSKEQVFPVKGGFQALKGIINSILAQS
In short: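 After AF546 dispensing, 32 nM PA-AF488 solution was added and the mix incubated 4 h. Excitation 485 nm; emission 535 and 595 nm. Artifact-filtered Em595/Em535 FRET ratio was converted to % inhibition against an interaction control (100%) and an EDTA no-interaction control (0%).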

[2] = system: bFGF-induced angiogenesis; settings: oral or intraperitoneal administration; cited from earlier work
PA-CMG2 interaction [3] = molecular target: T1, PA-CMG2 interaction; settings: cited from earlier work
[4] = format: in vivo, mice
EA.hy926 cells = experiment: CellASIC microfluidic chemotactic endothelial cell migration; format: cell-based; settings: Homo sapiens, EA.hy 926, 12 h, read-out: Best fit IC50, chemotactic endothelial cell migration

Compound: O=C(OC[C@@H](OC(=O)c1ccc(O)c(O)c1O)[C@@H]1O[C@H](OC(=O)c2ccc(O)c(O)c2O)[C@H](OC(=O)c2ccc(O)c(O)c2O)[C@H]1OC(=O)c1ccc(O)c(O)c1O)c1ccc(O)c(O)c1O [compound 15, α-D-Galactofuranose pentakis(2,3,4-trihydroxybenzoate)]
- IC50 (PA-CMG2 interaction [1]): > 10 µM

Compound: O=C(OC[C@H]1O[C@@H](OC(=O)c2cc(O)c(O)c(O)c2)[C@H](OC(=O)c2cc(O)c(O)c(O)c2)[C@@H](OC(=O)c2cc(O)c(O)c(O)c2)[C@@H]1OC(=O)c1cc(O)c(O)c(O)c1)c1cc(O)c(O)c(O)c1 [compound 1, 1,2,3,4,6-penta-O-galloyl-ß-D-glucopyranose]
- angiogenesis in the mouse corneal micropocket assay [2]: inhibits angiogenesis
- IC50 of binding to CMG2 (PA-CMG2 interaction [3]): submicromolar

Compound: O=C(OC[C@H]1O[C@H](O[C@H]2O[C@H](COC(=O)c3cc(O)c(O)c(O)c3)[C@@H](OC(=O)c3cc(O)c(O)c(O)c3)[C@H](OC(=O)c3cc(O)c(O)c(O)c3)[C@H]2OC(=O)c2cc(O)c(O)c(O)c2)[C@@H](OC(=O)c2cc(O)c(O)c(O)c2)[C@@H](OC(=O)c2cc(O)c(O)c(O)c2)[C@@H]1OC(=O)c1cc(O)c(O)c(O)c1)c1cc(O)c(O)c(O)c1 [compound 27, α,α-D-Trehalose octakis(3,4,5-trihydroxybenzoate)]
- inhibitory effect on CMG2-PA interaction (in words) (PA-CMG2 interaction [1]): did not inhibit CMG2-PA interaction

Compound: O=C(O[C@@H]1OC[C@@H](OC(=O)c2ccc(O)c(O)c2O)[C@@H](OC(=O)c2ccc(O)c(O)c2O)[C@H]1OC(=O)c1ccc(O)c(O)c1O)c1ccc(O)c(O)c1O [compound 23, β-D-Ribopiranose tetrakis(2,3,4-trihydroxybenzoate)]
- inhibitory effect on CMG2-PA interaction (in words) (PA-CMG2 interaction [1]): no inhibitory effect

Compound: O=C(O[C@@H]1OC[C@@H](OC(=O)c2cc(O)c(O)c(O)c2)[C@@H](OC(=O)c2cc(O)c(O)c(O)c2)[C@H]1OC(=O)c1cc(O)c(O)c(O)c1)c1cc(O)c(O)c(O)c1 [compound 10]
- inhibitory effect on CMG2-PA interaction (in words) (PA-CMG2 interaction [1]): no inhibitory effect

Compound: O=C(O[C@H]1OC[C@@H](OC(=O)c2ccc(O)c(O)c2O)[C@@H](OC(=O)c2ccc(O)c(O)c2O)[C@H]1OC(=O)c1ccc(O)c(O)c1O)c1ccc(O)c(O)c1O [compound 22, α-D-Ribopiranose tetrakis(2,3,4-trihydroxybenzoate)]
- inhibitory effect on CMG2-PA interaction (in words) (PA-CMG2 interaction [1]): no inhibitory effect

Compound: O=C(OC[C@H]1O[C@H](O[C@H]2O[C@H](COC(=O)c3ccc(O)c(O)c3O)[C@@H](OC(=O)c3ccc(O)c(O)c3O)[C@H](OC(=O)c3ccc(O)c(O)c3O)[C@H]2OC(=O)c2ccc(O)c(O)c2O)[C@@H](OC(=O)c2ccc(O)c(O)c2O)[C@@H](OC(=O)c2ccc(O)c(O)c2O)[C@@H]1OC(=O)c1ccc(O)c(O)c1O)c1ccc(O)c(O)c1O [compound 31, α,α-D-Trehalose octakis(2,3,4-trihydroxybenzoate)]
- inhibitory effect on CMG2-PA interaction (in words) (PA-CMG2 interaction [1]): did not inhibit CMG2-PA interaction

Compound: O=C(OC[C@H]1O[C@H](O[C@H]2[C@H](OC(=O)c3cc(O)c(O)c(O)c3)[C@@H](OC(=O)c3cc(O)c(O)c(O)c3)[C@H](OC(=O)c3cc(O)c(O)c(O)c3)O[C@@H]2COC(=O)c2cc(O)c(O)c(O)c2)[C@H](OC(=O)c2cc(O)c(O)c(O)c2)[C@@H](OC(=O)c2cc(O)c(O)c(O)c2)[C@@H]1OC(=O)c1cc(O)c(O)c(O)c1)c1cc(O)c(O)c(O)c1 [compound 25, β-D-Maltose octakis(3,4,5-trihydroxybenzoate)]
- inhibitory effect on CMG2-PA interaction (in words) (PA-CMG2 interaction [1]): did not inhibit CMG2-PA interaction

Compound: O=C(OC[C@H]1O[C@@H](OC(=O)c2cc(O)c(O)c(O)c2)[C@@H](OC(=O)c2cc(O)c(O)c(O)c2)[C@@H](OC(=O)c2cc(O)c(O)c(O)c2)[C@@H]1OC(=O)c1cc(O)c(O)c(O)c1)c1cc(O)c(O)c(O)c1 [compound 8, 1,2,3,4,6-penta-O-galloyl-β-D-mannopyranose]
- affinity for CMG2 relative to the glucose prototype PGG (PA-CMG2 interaction [1]; FRET based binding assay): up to 10 x
- weight loss ([4]; 10 mg/kg intraperitoneally, compared to vehicle-treated control animals): no significant weight loss
- signs of toxicity (weight loss, hunched posture, behavioral abnormalities) ([4]; treated mice): no obvious signs of toxicity
- IC50 (EA.hy926 cells): 0.365 ± 0.129 µM

Compound: CCCOC(=O)c1cc(O)c(O)c(O)c1 [propyl gallate]
- inhibitory activity (PA-CMG2 interaction [3]; concentrations up to 300 μM): do not showed any inhibitory activity
